Assay results as given in publication PMC9798170 (International Journal for Parasitology: Drugs and Drug …, 2022).
Values after ≈ are worked out from the molar mass of the structure shown. “Also recorded” adds a separate entry of the source. Values belong to the molecule of their own block, whether it stands above or below them.

Legend:
[1] = tested on: P. falciparum 3D7 strain; details: ref Hidayati et al., 2020; cited from earlier work
[2] = tested on: succinate-cytochrome c (complex II-III activities); assay: Counter assay succinate-cytochrome c activity, bovine heart mitochondria; assay type: biochemical; details: read-out: IC50 of the sample against succinate-cytochrome c (complex II-III)
In short: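 Run as the NADH assay (phosphate buffer pH 7.4, 2 mM KCN) but with 100 µM cytochrome c and 25 µg/mL bovine heart mitochondria. Reaction started with 10 mM succinate, and cytochrome c reduction read at 550 nm, in quadruplicate. Test compound was serially diluted from 100 to 0.003 µM. DMSO was the 0% inhibition control and 5 µM ascochlorin the 100% inhibition control.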

[3] = tested on: NADH-cytochrome c (complex I-III activities); assay: Counter assay NADH-cytochrome c activity, bovine heart mitochondria; assay type: biochemical; details: read-out: IC50 of the sample against succinate-cytochrome c (complex I-III)
[4] = tested on: synchronized P. falciparum 3D7 strain; assay: Impairment of P. falciparum intraerythrocytic stage development; assay type: cell-based, Plasmodium falciparum; details: tested at IC50 concentration
In short: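 Parasites were sorbitol-synchronized (5% w/v) and set at 0.3% parasitemia in human O+ RBCs in RPMI-1640 with 10% human serum at 37 °C. Sampling was at 0, 24 and 48 h. Giemsa-stained thin smears were scored for stage by light microscopy at 1000×. Each concentration was run in duplicate on the same plate.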

[5] = tested on: Plasmodium falciparum 3D7; assay: Isobologram analysis, fixed-ratio combinations; assay type: cell-based; details: fixed ratios 4:1, 3:2, 2:3, 1:4; 72 h
In short: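 Test compound was combined with atovaquone or chloroquine at fixed ratios 4:1, 3:2, 2:3 and 1:4, with 5:0 and 0:5 for single agents, in serial dilution. Synchronized rings at 0.3% parasitemia were incubated 72 h at 37 °C under 90% N2/5% CO2/5% O2, then read by PfLDH/diaphorase. IC50 was determined per mixture, and FIC = IC50 in mixture / IC50 alone.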

[6] = tested on: Plasmodium falciparum 3D7; assay: In vitro antimalarial assay; assay type: cell-based; details: P. falciparum 3D7, 48 h, microscopic assay; listed as Chloroquine diphosphate
In short: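 Test compound stock was 10 mg/mL in DMSO, diluted in RPMI-1640 to final 0.01–100 µg/mL. It was added to culture at ~1% parasitemia and 5% haematocrit in human O+ RBCs with 10% serum, then incubated 48 h at 37 °C. Parasitemia was counted per 1000 RBCs on 10% Giemsa smears. Inhibition was taken relative to the negative control, and IC50 came from a four-parameter logistic fit.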

[7] = biological target: T1, recombinant PfMQO (Plasmodium falciparum, UniProt C6KT09); assay: Recombinant PfMQO activity inhibition assay; assay type: biochemical; details: recombinant PfMQO membrane fraction
T1 sequence (C6KT09 1-521): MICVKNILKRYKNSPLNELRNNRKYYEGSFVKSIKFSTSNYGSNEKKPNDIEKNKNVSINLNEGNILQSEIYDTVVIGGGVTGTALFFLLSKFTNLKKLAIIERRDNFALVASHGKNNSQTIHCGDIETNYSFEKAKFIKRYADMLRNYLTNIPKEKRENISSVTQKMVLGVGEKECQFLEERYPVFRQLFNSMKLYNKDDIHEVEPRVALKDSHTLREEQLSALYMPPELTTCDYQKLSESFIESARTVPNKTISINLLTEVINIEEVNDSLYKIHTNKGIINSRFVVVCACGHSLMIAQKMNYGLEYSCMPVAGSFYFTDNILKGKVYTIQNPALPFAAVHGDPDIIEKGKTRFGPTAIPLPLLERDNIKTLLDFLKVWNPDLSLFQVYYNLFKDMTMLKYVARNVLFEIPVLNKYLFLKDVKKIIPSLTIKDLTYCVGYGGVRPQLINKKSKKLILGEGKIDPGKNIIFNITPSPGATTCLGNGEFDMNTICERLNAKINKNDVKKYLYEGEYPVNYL
In short: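 PfMQO membrane fraction (3 µg/mL) was used in 50 mM HEPES-KOH pH 7.0 with 1 mM KCN, 25 µM decylubiquinone and 120 µM DCIP. Background was read for 5 min at 600 nm and 37 °C, then malate (400 mM stock) was added and activity recorded for 10 min. DMSO wells served as 0% and no-malate wells as 100%. Runs were in triplicate over test compound 0.001–100 µM, with four-parameter nonlinear fit.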

[8] = tested on: P. falciparum; details: P. falciparum growth; ref Widyawaruyanti et al., 2007; cited from earlier work

Molecule: CC(C)=CCCC1(C)C=Cc2c(CCC(=O)c3ccc(O)cc3O)ccc(O)c2O1 (stereo not drawn) [1-(2,4-dihydroxyphenyl)-3-(8-hydroxy-2-methyl-2-(4-methyl-3-pentenyl)-2H-1-benzopyran-5-yl]-1-propanone]
IC50 [1]: 1050 nM

Molecule: CC(/C=C/[C@@]1(C)[C@H](C)CCC(=O)[C@@H]1C)=C\Cc1c(O)c(Cl)c(C)c(C=O)c1O [Ascochlorin]
IC50 [2]: 10 nM | IC50 [3]: 10 nM

Molecule: Cc1c(-c2ccc(-c3ccccc3F)cc2)nc2ccc(F)cc2c1C(=O)O [Brequinar]
IC50 [2]: 22900 ± 1460 nM

IC50 [6]: 0.004 µg/mL (≈ 0.0125 µM)
Molecule: CCN(CC)CCCC(C)Nc1ccnc2cc(Cl)ccc12 (stereo not drawn) [Chloroquine]
stage development after 24 h of incubation ([4]; 24 h): ring stage was still dominant | stage development after 48 h of incubation ([4]; 48 h): accumulation of trophozoite | interaction in combination with atovaquone (isobologram) [5]: antagonistic interactions; also recorded: antagonism

Molecule: CC(C)=CCC/C(C)=C/CC/C(C)=C/Cc1c(O)c2ccccc2oc1=O [Ferulenol]
IC50 [2]: 170 ± 10 nM | IC50 [3]: 280 ± 80 nM | IC50 [7]: 0.06 ± 0.01 µg/mL | IC50 ([7]; listed as ferulenol): 170 nM

Molecule: C=C(C)[C@H]1Cc2c(ccc3c2O[C@@H]2COc4cc(OC)c(OC)cc4[C@@H]2C3=O)O1 [Rotenone]
IC50 [2]: 1860 ± 110 nM | IC50 [3]: 10 nM

Molecule: Heteroflavanone C
IC50 [8]: 1 nM
